Compound activity deposited in PubChem by Broad Institute.
MITF TRPM1 HTS = increases MITF-driven TRPM1 promoter luciferase signal. SK-MEL-5 TRPM1-promoter luciferase, 24 h; % of positive control, neutral wells = 0. activation, % at 12.5 µM. hit rate 0.75% among 300,000;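 active means mean activation of at least 80% with every replicate also reaching 80%; inconclusive means mean reaches 80% but some replicate falls short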;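 further: 0% = neutral control wells and 100% = parthenolide positive control wells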
esBAF inh = inhibitors of esBAF chromatin remodeling in mouse ES cells; Bmi1-luciferase knock-in reporter, 24 h; 100% = twice the neutral-well signal; reporter increase, % at 12.5 µM; hit rate 2% among 350,000; AID 602393; in the data active means activation above about 40%; inconclusive means no clear call, values can overlap the other calls;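 further: 0% = median of the plate's neutral control wells and 100% = double that signal; a rise in the Bmi1 reporter signal indicates esBAF inhibition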
Xi reactivation = reactivates the inactive X chromosome in mouse fibroblasts; XiGFP mouse fibroblasts, % GFP-positive cells imaging, 3 d; cells co-treated with 5-aza-dC sensitizer; scaled so ellipticine positive control = 100%; activation, % at 7.58 µM; hit rate 0.055% among 360,000;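 active means mean normalized replicate activation at least 10% and every replicate at or above 10%; inconclusive means only one of the two criteria met; inactive means mean below 10% and not all replicates reach 10%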;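 further: 0% = median of on-plate neutral control wells and 100% = ellipticine 6 µM median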
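Material: SV40-immortalized XiGFP fibroblast cells, line 68-5-11 | Buffer or medium: DMEM containing 5-aza-dC | Dosing: One concentration, pinned | Times: 3 d treatment, 15 min room-temperature fixation | Controls: Ellipticine 6 µM positive control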
CASP6 VEID inh = blocks human caspase-6 cleavage activity. inhibition, % at 12.5 µM. purified caspase-6, Z-VEID-R110 cleavage fluorescence. hit rate 0.53% among 350,000. AID 686996. P55212;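 active means mean inhibition across replicates at least about 35%, with every replicate also reaching that limit, limit read from the data; inconclusive means only one of the two criteria met; inactive means neither criterion met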;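 further: 0% = median of neutral control wells and 100% = no fluorescence left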
NSD2 HMT inh = blocks human histone methyltransferase NSD2; O96028; NSD2 peptide methylation, AlphaScreen, 120 min; inhibition, % at 12.5 µM; hit rate 0.54% among 310,000; in the data active means inhibition above about 50%
Wnt bcat act = activates Wnt/beta-catenin signaling in a reporter cell assay; activator, plate reader; activation, % at 9.35 µM; hit rate 1.2% among 300,000; AID 743398; in the data active means activation above about 30%, passing the limit was not always enough; inconclusive means no clear call, values can overlap the other calls;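 further: 0% = neutral control wells and 100% = positive control wells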
An asterisk follows results filed as active; ? = inconclusive; · = not tested or not shown. A selection: hits, their analogues and other compounds. The true share with any hit is near 3%.

SMILES	MITF TRPM1 HTS	esBAF inh	Xi reactivation	CASP6 VEID inh	NSD2 HMT inh	Wnt bcat act
CC(=O)Nc1ccc2oc(-c3ccccc3)nc2c1	79	·	0	1	-1	64*
COc1cc2c(cc1NC(=O)CSc1ccccn1)oc1ccccc12	95*	49*	·	·	-1	·
O=C(c1sc2cc([N+](=O)[O-])ccc2c1Cl)N1CCCCC1	9	33	0	·	4	-1
CC(C)NC(=O)N(C)C[C@H]1Oc2cc(C#Cc3cccc(F)c3)ccc2S(=O)(=O)N([C@H](C)CO)C[C@H]1C	·	-4	0	5	·	·
O=C(C[C@H]1CC[C@H]2[C@@H](COC[C@H](O)CN2C(=O)Nc2ccc(Cl)c(Cl)c2)O1)NCc1ccc(F)cc1	·	-2	0	0	·	·
C[C@@H]1CCCCO[C@H](CN(C)S(=O)(=O)c2ccc(Cl)cc2)[C@@H](C)CN([C@@H](C)CO)C(=O)c2cc(NC(=O)Nc3cccc4ccccc34)ccc2O1	·	6	0	1	·	·
Oc1ccc(/C=N/N=C/c2ccc(O)c(O)c2)cc1O	·	-2	0	68*	·	3
O=C(C[C@@H]1C=C[C@H](NS(=O)(=O)c2ccccc2)[C@@H](CO)O1)NCc1ccccc1F	·	-7	0	2	·	·
COc1ccc(C2=C(CN(C)C)C(c3ccccc3)c3ccccc3O2)cc1 (centres undefined)	-8	71*	·	·	0	·
C/C(=N\NC(=O)c1ccccc1O)c1ccc(NC(=O)Cc2ccccc2)cc1	8	36	0	36*	2	9
CCCC(=O)N1CC2(CCN(C(=O)CC3CC3)CC2)c2c(n(C)c3cc(OC)ccc23)[C@H]1CO	·	·	0	·	·	·
c1ccc(CSCc2cn3ccsc3n2)cc1	84*	59*	·	·	2	·
Cc1ccc2c(c1)sc[n+]2Cc1ccccc1	69	54*	·	0	1	28
CS(=O)(=O)NCCCNc1ccc(C(F)(F)F)cc1[N+](=O)[O-]	-6	1	0	-1	1	-1
CC(C)NC(=O)N(C)C[C@@H]1Oc2ccc(NC(=O)CCCCCC(=O)Nc3ccccc3N)cc2CC(=O)N([C@@H](C)CO)C[C@H]1C	·	3	0	-2	·	·
CC(C)NC(=O)N1CCCN(c2nc3ccc(Cl)cc3s2)CC1	19	35	0	1	-1	31*
Cc1cccc(/C(N)=N/OC(=O)c2ccncc2)c1	69	12	0	0	·	34*
Cc1cccnc1Nc1nc(-c2ccc(O)cc2)cs1	101*	58*	·	·	-1	·
CCCN(C)C[C@H]1Oc2cc(C3=CCCC3)ccc2S(=O)(=O)N([C@H](C)CO)C[C@@H]1C	·	·	0	·	·	·
COc1ccc(NC(=O)Nc2ccc3c(c2)[C@@H]2C[C@H](CC(=O)N[C@@H](C)c4ccccc4)O[C@H](CO)[C@@H]2O3)cc1	·	·	1	-1	·	·
C/C(N)=C(/C#N)C(=O)CN1C(=O)NC(Cc2c[nH]c3ccccc23)C1=O (centres undefined)	-8	-1	1	48*	0	3
Cc1ccc(CSc2nc3ccncc3[nH]2)cc1	-5	-51	0	0	·	4
Oc1cc(NCc2cccnc2)ccc1-c1nc2ccccc2o1	·	78*	·	·	0	86*
O=C(COC(=O)Cn1cnc2ccccc21)Nc1ccc2c(c1)C(=O)c1ccccc1C2=O	27	·	0	5	8	59*
C[C@H]1CN([C@@H](C)CO)C(=O)c2cccc(NS(=O)(=O)c3ccc(Cl)cc3)c2O[C@@H]1CN(C)Cc1ccncc1	·	-4	0	1	·	·
SMILES	MITF TRPM1 HTS	esBAF inh	Xi reactivation	CASP6 VEID inh	NSD2 HMT inh	Wnt bcat act
COc1ccc(/[N+]([O-])=C/c2ccco2)cc1	89*	55*	0	·	·	46*
N#CCn1cnc2c(oc3ccccc32)c1=O	1	10	·	·	-5	·
CCOC(=O)N1CCC2(CC1)CC(=O)c1c(ccc3oc(C(=O)O)c(C)c13)O2	9	-3	·	·	-1	·
CCC1CCCCN1CCCNC(=O)c1ccc2nc(N3CCC(C)CC3)sc2c1 (centres undefined)	-41	58*	0	-15	4	16
COc1ccc2[nH]c3c4c(ccc3c2c1)C(=O)C=CC4=O	-77	-26	12*	-2	8	-14
CCOC(=O)C1(Cc2cccc(OC)c2)CCCN(C(=O)c2ccccc2C)C1 (centres undefined)	72	·	0	3	0	35*
CC(=O)c1ccc(OCc2cc(C(=O)N(C)Cc3ccon3)no2)cc1	7	2	0	-1	0	1
Cc1ccc2cc(N)ccc2n1	1	·	0	61*	14	-1
O=C(Nc1ccc2ncccc2c1)c1ccccc1	-10	-5	0	1	35	-1
Cc1ccc(SCCN2CCN(CCc3ccccc3)CCC2=O)cc1	4	4	0	-2	·	1
COc1ccc(C(c2c(NC(=O)c3ccco3)sc(C)c2C)N2CCOCC2)cc1 (centres undefined)	-9	-19	0	55*	-4	-6
Cn1c(=O)c2c(ncn2CC(=O)OCC(=O)c2ccc(OC(F)F)cc2OC(F)F)n(C)c1=O	·	-2	0	55*	-1	1
Clc1ccccc1OCc1nnc(-c2ccccc2Br)o1	99*	115*	·	·	-7	·
CCc1ccc2c(c1)C(c1ccncc1)=NNC(c1ccccc1)=N2	24	48*	0	3	1	15
c1ccc(N2CCN(c3nc4cc5c(cc4s3)OCCO5)CC2)cc1	·	48*	·	·	-1	?
COc1ccc2cc(C(=O)NCC(=O)O)sc(=O)c2c1OC	5	·	·	·	-1	·
O=C(NC(=O)c1ccccc1)Nc1ccc(Cl)cn1	53	-6	0	0	-2	35*
O=S(=O)(Nc1cccc(-c2ccc(N3CCCCCC3)nn2)c1)c1ccc(C(F)(F)F)cc1	51	56*	0	3	5	-1
Cc1cc(C)nc(N/N=C/c2sccc2C)n1	35	·	0	5	2	4
O=C(OCC(=O)N1CCCCCC1)c1cccs1	37	45*	·	·	-4	·
O=C(NCCC1CCCC1)c1cccs1	·	50*	0	0	-1	3
Cc1ccc(C(=O)NCCn2ccc3ccccc32)cc1[N+](=O)[O-]	16	·	0	-1	2	0
CCCNC(=O)N1[C@H](CO)[C@H](c2ccc(C3=CCCC3)cc2)[C@H]1CNC(C)=O	·	-1	0	·	·	·
CO[C@@H]1CN(C)C(=O)c2ccc(NC(=O)CC(F)(F)F)cc2OC[C@@H](C)N(S(=O)(=O)c2cn(C)cn2)C[C@@H]1C	·	-3	0	1	·	·
O=C1NCCOCc2cn(nn2)CC[C@H]1Cc1ccccc1	·	·	0	·	·	·
